# According to ChEMBL document CHEMBL1158122, “Anti-inflammatory, anti-tumor-promoting, and cytotoxic activities of constituents of marigold (Calendula officinalis) flowers” (J Nat Prod, 2006):
# Key:
# [1] = tested on: NCI-H322M; assay: Cytotoxicity against human NCI-H322M cells after 48 hrs by SRB assay; assay type: functional
# [2] = tested on: NCI-H460; assay: Cytotoxicity against human NCI-H460 cells after 48 hrs by SRB assay; assay type: functional; conditions: NCI-H460, 48 h
# [3] = tested on: COLO 205; assay: Cytotoxicity against human COLO205 cells after 48 hrs by SRB assay; assay type: functional; conditions: COLO 205, 48 h
# [4] = tested on: HCC 2998; assay: Cytotoxicity against human HCC2998 cells after 48 hrs by SRB assay; assay type: functional; conditions: HCC 2998, 48 h
# [5] = Cytotoxicity against human HCT 116 cells after 48 hrs by SRB assay; assay type: functional; conditions: HCT-116, 48 h
# [6] = tested on: HT-29; assay: Cytotoxicity against human HT-29 cells after 48 hrs by SRB assay; assay type: functional; conditions: HT-29, 48 h
# [7] = tested on: KM12; assay: Cytotoxicity against human KM12 cells after 48 hrs by SRB assay; assay type: functional; conditions: KM12, 48 h
# [8] = tested on: SW-620; assay: Cytotoxicity against human SW620 cells after 48 hrs by SRB assay; assay type: functional; conditions: SW-620, 48 h
# [9] = tested on: SF-268; assay: Cytotoxicity against human SF-268 cells after 48 hrs by SRB assay; assay type: functional; conditions: SF-268, 48 h
# [10] = tested on: SF-295; assay: Cytotoxicity against human SF-295 cells after 48 hrs by SRB assay; assay type: functional; conditions: SF-295, 48 h
# [11] = tested on: SNB-19; assay: Cytotoxicity against human SNB-19 cells after 48 hrs by SRB assay; assay type: functional; conditions: SNB-19, 48 h
# [12] = tested on: U-251; assay: Cytotoxicity against human U251 cells after 48 hrs by SRB assay; assay type: functional; conditions: U-251, 48 h
# How it was run: (§1)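 Tested in the NCI panel of 60 human tumour cell lines covering lung, colon, melanoma, renal, ovarian, breast and leukaemia. At least five concentrations were run in 10-fold dilutions starting from 10^-4 M. Exposure was continuous for 48 h. Growth or viability was estimated by sulforhodamine B protein staining, and GI50 values were reported.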
# [13] = tested on: LOX IMVI; assay: Cytotoxicity against human LOX IMVI cells after 48 hrs by SRB assay; assay type: functional
# [14] = tested on: Malme-3M; assay: Cytotoxicity against human MALME-3M cells after 48 hrs by SRB assay; assay type: functional
# [15] = tested on: SK-MEL-2; assay: Cytotoxicity against human SK-MEL-2 cells after 48 hrs by SRB assay; assay type: functional; conditions: SK-MEL-2, 48 h
# [16] = Cytotoxicity against human SK MEL28 cells after 48 hrs by SRB assay; assay type: functional; conditions: SK-MEL-28, 48 h
# [17] = tested on: SK-MEL-5; assay: Cytotoxicity against human SK-MEL-5 cells after 48 hrs by SRB assay; assay type: functional; conditions: SK-MEL-5, 48 h
# [18] = tested on: UACC-257; assay: Cytotoxicity against human UACC-257 cells after 48 hrs by SRB assay; assay type: functional; conditions: UACC-257, 48 h; how it was run: as §1
# [19] = tested on: UACC-62; assay: Cytotoxicity against human UACC-62 cells after 48 hrs by SRB assay; assay type: functional; conditions: UACC-62, 48 h; how it was run: as §1
# [20] = tested on: IGROV-1; assay: Cytotoxicity against human IGROV1 cells after 48 hrs by SRB assay; assay type: functional; conditions: IGROV-1, 48 h
# [21] = tested on: OVCAR-3; assay: Cytotoxicity against human OVCAR-3 cells after 48 hrs by SRB assay; assay type: functional; conditions: OVCAR-3, 48 h
# [22] = tested on: OVCAR-5; assay: Cytotoxicity against human OVCAR5 cells after 48 hrs by SRB assay; assay type: functional; conditions: OVCAR-5, 48 h
# [23] = tested on: OVCAR-8; assay: Cytotoxicity against human OVCAR8 cells after 48 hrs by SRB assay; assay type: functional; conditions: OVCAR-8, 48 h
# [24] = tested on: 786-0; assay: Cytotoxicity against human 786-0 cells after 48 hrs by SRB assay; assay type: functional; conditions: 786-0, 48 h
# [25] = tested on: NCI-H23; assay: Cytotoxicity against human NCI-H23 cells after 48 hrs by SRB assay; assay type: functional; conditions: NCI-H23, 48 h
# [26] = tested on: CAKI-1; assay: Cytotoxicity against human Caki-1 cells after 48 hrs by SRB assay; assay type: functional; conditions: CAKI-1, 48 h
# [27] = tested on: RXF 393; assay: Cytotoxicity against human […] cells after 48 hrs by SRB assay; assay type: functional; conditions: RXF 393, 48 h
# [28] = tested on: SN12C; assay: Cytotoxicity against human SN12C cells after 48 hrs by SRB assay; assay type: functional
# [29] = tested on: TK-10; assay: Cytotoxicity against human TK-10 cells after 48 hrs by SRB assay; assay type: functional; conditions: TK-10, 48 h; how it was run: as §1
# [30] = tested on: UO-31; assay: Cytotoxicity against human UO-31 cells after 48 hrs by SRB assay; assay type: functional; conditions: UO-31, 48 h; how it was run: as §1
# [31] = tested on: PC-3; assay: Cytotoxicity against human PC-3 cells after 48 hrs by SRB assay; assay type: functional; conditions: PC-3, 48 h
# [32] = tested on: MCF7; assay: Cytotoxicity against human MCF7 cells after 48 hrs by SRB assay; assay type: functional; conditions: MCF7, 48 h
# [33] = tested on: NCI/ADR-RES; assay: Cytotoxicity against human NCI/ADR-RES cells after 48 hrs by SRB assay; assay type: functional
# [34] = tested on: MDA-MB-231; assay: Cytotoxicity against human MDA-MB-231 cells after 48 hrs by SRB assay; assay type: functional; conditions: MDA-MB-231, 48 h
# [35] = Cytotoxicity against human Hs 578T cells after 48 hrs by SRB assay; assay type: functional
# [36] = tested on: MDA-MB-435; assay: Cytotoxicity against human MDA-MB-435 cells after 48 hrs by SRB assay; assay type: functional; conditions: MDA-MB-435, 48 h
# [37] = tested on: BT-549; assay: Cytotoxicity against human BT-549 cells after 48 hrs by SRB assay; assay type: functional; conditions: BT-549, 48 h
# [38] = tested on: T47D; assay: Cytotoxicity against human T47D cells after 48 hrs by SRB assay; assay type: functional; how it was run: as §1
# [39] = tested on: HCT-15; assay: Cytotoxicity against human HCT-15 cells after 48 hrs by SRB assay; assay type: functional; conditions: HCT-15, 48 h
# [40] = tested on: Raji; assay: Inhibition of TPA-induced EBV-early antigen activation in human Raji cells at 1000 molar ratio relative to TPA; assay type: cell-based; parameters: scale not given: the % may be the effect or the level left; conditions: human gammaherpesvirus 4
# [41] = tested on: Raji; assay: Inhibition of TPA-induced EBV-early antigen activation in human Raji cells at 500 molar ratio relative to TPA; assay type: cell-based; parameters: scale not given: the % may be the effect or the level left; conditions: human gammaherpesvirus 4
# [42] = tested on: Raji; assay: Inhibition of TPA-induced EBV-early antigen activation in human Raji cells at 100 molar ratio relative to TPA; assay type: cell-based; parameters: scale not given: the % may be the effect or the level left; conditions: human gammaherpesvirus 4
# [43] = tested on: Raji; assay: Inhibition of TPA-induced EBV-early antigen activation in human Raji cells at 10 molar ratio relative to TPA; assay type: cell-based; parameters: scale not given: the % may be the effect or the level left; conditions: human gammaherpesvirus 4
# [44] = Inhibition of TPA-induced EBV-early antigen activation in human Raji cells relative to TPA; assay type: cell-based, human gammaherpesvirus 4
# [45] = Cytotoxicity against human Raji cells assessed as cell viability at 1000 molar ratio; assay type: cell-based; conditions: read-out: Activity
# How it was run: (§2)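 Raji cells were treated with 32 pmol TPA to induce EBV early antigen activation. The test agent was added at 10, 100, 500 or 1000 mol ratio relative to TPA, and Raji cell viability was measured alongside EA activation.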
# [46] = Cytotoxicity against human Raji cells assessed as cell viability at 500 molar ratio; assay type: cell-based; conditions: read-out: Activity; how it was run: as §2
# [47] = Cytotoxicity against human Raji cells assessed as cell viability at 100 molar ratio; assay type: cell-based; conditions: read-out: Activity; how it was run: as §2
# [48] = Cytotoxicity against human Raji cells assessed as cell viability at 10 molar ratio; assay type: cell-based; conditions: read-out: Activity; how it was run: as §2
# [49] = tested on: Mus musculus; assay: Antiinflammatory activity against TPA-induced ear edema in mouse; assay type: functional
# How it was run: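 Specific-pathogen-free female ICR mice were housed five per cage at 24 ± 2 °C. Inflammation was induced on the ear with TPA at 1 µg/ear, and the test agent was applied per ear. Ear edema inhibition was expressed as ID50 in mg per ear.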
# [50] = tested on: HL-60; assay: Cytotoxicity against human HL-60 cells after 48 hrs by SRB assay; assay type: functional; conditions: HL-60, 48 h
# [51] = tested on: CCRF-CEM; assay: Cytotoxicity against human CCRF-CEM cells after 48 hrs by SRB assay; assay type: functional
# [52] = tested on: K562; assay: Cytotoxicity against human K-562 cells after 48 hrs by SRB assay; assay type: functional; conditions: K562, 48 h
# [53] = tested on: MOLT-4; assay: Cytotoxicity against human MOLT-4 cells after 48 hrs by SRB assay; assay type: functional; conditions: MOLT-4, 48 h
# [54] = tested on: RPMI-8226; assay: Cytotoxicity against human RPMI8226 cells after 48 hrs by SRB assay; assay type: functional; conditions: RPMI-8226, 48 h
# [55] = tested on: A549; assay: Cytotoxicity against human A549 cells after 48 hrs by SRB assay; assay type: functional; conditions: A549, 48 h
# [56] = tested on: EKVX; assay: Cytotoxicity against human EKVX cells after 48 hrs by SRB assay; assay type: functional
# [57] = tested on: HOP-62; assay: Cytotoxicity against human HOP-62 cells after 48 hrs by SRB assay; assay type: functional; conditions: HOP-62, 48 h
# [58] = tested on: HOP-92; assay: Cytotoxicity against human HOP-92 cells after 48 hrs by SRB assay; assay type: functional; conditions: HOP-92, 48 h
# [59] = tested on: NCI-H226; assay: Cytotoxicity against human NCI-H226 cells after 48 hrs by SRB assay; assay type: functional; conditions: NCI-H226, 48 h
# [60] = tested on: ACHN; assay: Cytotoxicity against human ACHN cells after 48 hrs by SRB assay; assay type: functional
smiles,measurement,setting,value
CCCCOC(=O)[C@H]1O[C@@H](O[C@H]2CC[C@]3(C)[C@H]4CC=C5[C@@H]6CC(C)(C)CC[C@]6(C(=O)O[C@@H]6O[C@H](CO)[C@@H](O)[C@H](O)[C@H]6O)CC[C@@]5(C)[C@]4(C)CC[C@H]3C2(C)C)[C@H](O)[C@@H](O)[C@@H]1O,GI50,[1],4.08 µM
same,GI50,[2],2510 nM
same,GI50,[3],1360 nM
same,GI50,[4],890 nM
same,GI50,[5],1120 nM
same,GI50,[6],2070 nM
same,GI50,[7],2080 nM
same,GI50,[8],1930 nM
same,GI50,[9],2170 nM
same,GI50,[10],2560 nM
same,GI50,[11],1440 nM
same,GI50,[12],1060 nM
same,GI50,[13],810 nM
same,GI50,[14],1470 nM
same,GI50,[15],1850 nM
same,GI50,[16],2600 nM
same,GI50,[17],930 nM
same,GI50,[18],4.18 µM
same,GI50,[19],890 nM
same,GI50,[20],1700 nM
same,GI50,[21],3.27 µM
same,GI50,[22],3.07 µM
same,GI50,[23],4.28 µM
same,GI50,[24],1560 nM
same,GI50,[25],1480 nM
same,GI50,[26],17.2 µM
same,GI50,[27],1650 nM
same,GI50,[28],1390 nM
same,GI50,[29],1850 nM
same,GI50,[30],12.7 µM
same,GI50,[31],1260 nM
same,GI50,[32],1600 nM
same,GI50,[33],> 50 µM
same,GI50,[34],1150 nM
same,GI50,[35],1620 nM
same,GI50,[36],2520 nM
same,GI50,[37],1700 nM
same,GI50,[38],1750 nM
same,GI50,[39],6.73 µM
same,Activity,[40],10.1%
same,Activity,[41],48.1%
same,Activity,[42],70%
same,Activity,[43],100%
same,IC50,[44],479 molar ratio
same,viability at 1000 molar ratio,[45],70%
same,viability at 500 molar ratio,[46],> 80%
same,viability at 100 molar ratio,[47],> 80%
same,viability at 10 molar ratio,[48],> 80%
same,ID50,[49],0.07 mg
same,GI50,[50],1210 nM
same,GI50,[51],23.1 µM
same,GI50,[52],1580 nM
same,GI50,[53],1000 nM
same,GI50,[54],780 nM
same,GI50,[55],1830 nM
same,GI50,[56],3.39 µM
same,GI50,[57],2220 nM
same,GI50,[58],1040 nM
same,GI50,[59],1490 nM
same,GI50,[60],6.29 µM
